This passage reports Activity and inhibition results from ChEMBL document CHEMBL4619805, “Structural Analysis of VDR Complex with ZK168281 Antagonist” (J Med Chem, 2020).

The source made the active and inactive calls. The calls are words filed in the database; no cut-off is given here.

Test [1] concerns the target T1, Vitamin D3 receptor A (Danio rerio) (UniProt Q9PTN2).
T1 sequence (whole entry): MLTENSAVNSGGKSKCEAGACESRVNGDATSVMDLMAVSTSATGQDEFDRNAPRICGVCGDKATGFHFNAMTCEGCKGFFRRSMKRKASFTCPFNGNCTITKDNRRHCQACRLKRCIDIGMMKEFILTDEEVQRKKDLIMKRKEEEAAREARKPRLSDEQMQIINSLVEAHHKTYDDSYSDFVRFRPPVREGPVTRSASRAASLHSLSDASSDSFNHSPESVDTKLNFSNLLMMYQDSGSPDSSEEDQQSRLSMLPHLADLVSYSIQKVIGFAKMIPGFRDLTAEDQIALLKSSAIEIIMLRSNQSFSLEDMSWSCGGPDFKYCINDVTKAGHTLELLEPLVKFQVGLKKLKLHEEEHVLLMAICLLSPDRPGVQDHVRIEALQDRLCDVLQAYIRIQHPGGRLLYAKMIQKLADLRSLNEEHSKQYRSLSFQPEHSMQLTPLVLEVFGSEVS
Nature of the test: Binding affinity to zebrafish VDR LBD assessed as stabilization of structural elements forming LBP at 10 fold excess compound concentration by HDX-MS analysis. The gist of the method: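 zVDR LBD (10 µM) incubated 30 min at room temperature with ten-fold ligand excess, ethanol as control. D₂O exchange for 60, 180, 600 or 1800 s in 50 mM Tris pH 8.0, 50 mM NaCl, 2% glycerol, 1 mM TCEP. Quench with 3 M urea/0.1% TFA, then pepsin column digestion and UPLC-MS. Back-exchange corrected using a fully deuterated sample. Triplicate reactions.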

Test [2] concerns the target T1, Vitamin D3 receptor A (Danio rerio). As to the kind of experiment: Binding affinity to H12 region of zebrafish VDR LBD assessed as stabilization of structural elements forming LBP at 10 fold excess compound concentration by HDX-MS analysis. The gist of the method: (§1)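 zVDR LBD (residues 156–453, 10 µM) preincubated 30 min at room temperature with tenfold ligand excess (ethanol control). D2O exchange in 50 mM Tris pH 8.0, 50 mM NaCl, 2% glycerol, 1 mM TCEP for 60–1800 s. Quench with urea/TFA, online pepsin digest, UPLC-MS. Back-exchange corrected against fully deuterated sample; triplicates.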

Test [3] has the same target. As to the kind of experiment: Binding affinity to H10 region (416 to 426 residues) of zebrafish VDR LBD assessed as stabilization of structural elements at 10 fold excess compound concentration in presence of SRC1 NR2 coactivator peptide measured at 3 and 10 mins by HDX-MS analysis. The method in brief:
(§2)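 Deuterium exchange ran for 60, 180, 600 or 1800 s in D₂O buffer (50 mM Tris pH 8.0, 50 mM NaCl, 2% glycerol, 1 mM TCEP). Quench with urea/TFA, then online pepsin digestion and UPLC-MS. Uptake corrected for back exchange against a fully deuterated control. Triplicates.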

Test [4] shares this target. Nature of the test: Binding affinity to H12 region (440 to 445 residues) of zebrafish VDR LBD assessed as stabilization of structural elements by measuring increase in protection at 10 fold excess compound concentration in presence of SRC1 NR2 coactivator peptide measured at 1 mins by HDX-MS analysis. The method in brief:
as §2

The target is the same in test [5]. Nature of the test: Binding affinity to H3 and H7 region of zebrafish VDR LBD assessed as stabilization of structural elements by measuring increase in protection at 10 fold excess compound concentration in presence of SRC1 NR2 coactivator peptide measured at 1 mins by HDX-MS analysis. The method in brief:
(§3)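 Deuterium exchange at pH 8.0 for 60, 180, 600 or 1800 s. Quench, pepsin digestion, UPLC-MS. Per-residue deuteration corrected to a fully deuterated control; triplicates.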

Test [6] shares this target. As to the kind of experiment: Binding affinity to H3 region (253 to 267 residues) of zebrafish VDR LBD assessed as stabilization of structural elements by measuring increase in protection at 10 fold excess compound concentration in presence of SRC1 NR2 coactivator peptide measured at 1 mins by HDX-MS analysis. The gist of the method: as §3
The target is the same in test [7]. As to the kind of experiment: Binding affinity to H6 to H7 region (322 to 344 residues) of zebrafish VDR LBD assessed as stabilization of structural elements by measuring increase in protection at 10 fold excess compound concentration in presence of SRC1 NR2 coactivator peptide measured at 1 mins by HDX-MS analysis. The method in brief:
as §3

Test [8] has the same target. As to the kind of experiment: Binding affinity to H10 to H11 region (416 to 437 residues) of zebrafish VDR LBD assessed as stabilization of structural elements by measuring increase in protection at 10 fold excess compound concentration in presence of SRC1 NR2 coactivator peptide measured at 1 mins by HDX-MS analysis. The gist of the method: as §3
Test [9] has the same target. As to the kind of experiment: Binding affinity to H1 region of zebrafish VDR LBD assessed as stabilization of structural elements forming LBP at 10 fold excess compound concentration by HDX-MS analysis. The method in brief:
as §1

Test [10] has the same target. As to the kind of experiment: Binding affinity to H2 region of zebrafish VDR LBD assessed as stabilization of structural elements forming LBP at 10 fold excess compound concentration by HDX-MS analysis. The gist of the method:
as §1

Test [11] shares this target. Nature of the test: Binding affinity to H12 region of zebrafish VDR LBD assessed as stabilization of structural elements at 10 fold excess compound concentration in presence of SRC1 NR2 coactivator peptide by HDX-MS analysis. The gist of the method:
as §3

Test [12] concerns the target T2, Vitamin D3 receptor (Homo sapiens) (UniProt P11473).
T2 sequence (whole entry): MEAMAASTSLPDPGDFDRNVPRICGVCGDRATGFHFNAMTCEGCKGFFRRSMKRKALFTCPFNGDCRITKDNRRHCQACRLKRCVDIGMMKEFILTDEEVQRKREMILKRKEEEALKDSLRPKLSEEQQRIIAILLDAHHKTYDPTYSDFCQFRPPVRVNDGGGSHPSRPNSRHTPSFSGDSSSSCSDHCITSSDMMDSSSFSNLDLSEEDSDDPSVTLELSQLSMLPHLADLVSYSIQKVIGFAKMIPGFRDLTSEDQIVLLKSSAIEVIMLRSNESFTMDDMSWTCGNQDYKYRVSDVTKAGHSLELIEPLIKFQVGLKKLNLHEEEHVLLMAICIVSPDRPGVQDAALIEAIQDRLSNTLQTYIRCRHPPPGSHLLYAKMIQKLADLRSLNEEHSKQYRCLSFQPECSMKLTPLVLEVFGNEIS
As to the kind of experiment: Antagonist activity at human VDR expressed in HEK293 EBNA cells co-expressing CYP24A1 promoter region assessed as reduction in 1,25D3-induced receptor activation at 0.1 to 1000 nM incubated for 18 hrs by luciferase reporter gene assay relative to control. Format: cell-based. The arrangement: scale not given: the % may be the effect or the level left. The method in brief: (§4)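 HEK293 EBNA cells, in 5% charcoal-treated FCS for 48 h, co-transfected by jetPEI with full-length hVDR, firefly luciferase under the human CYP24A1 proximal promoter (-414 to -64), and Renilla. 6 h later, 10 nM 1,25D3 ± compound (0.1–1000 nM) added for 18 h. Lysate luciferase normalized to Renilla; triplicate, mean ± SD.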

In test [13] the target is T2, Vitamin D3 receptor (Homo sapiens). As to the kind of experiment: Antagonist activity at human VDR expressed in HEK293 EBNA cells co-expressing CYP24A1 promoter region assessed as reduction in 1,25D3-induced receptor activation at 0.1 to 1000 nM incubated for 18 hrs by luciferase reporter gene assay. The class given is cell-based. The gist of the method: as §4
(In general: Reporter assays use an easily measured gene product as a stand-in for the process of interest.)

The target of test [14] is T1, Vitamin D3 receptor A (Danio rerio). As to the kind of experiment: Antagonist activity at full-length zebrafish VDR expressed in rat IEC18 cells co-expressing CYP24A1 promoter region assessed as reduction in 1,25D3-induced receptor activation at 1 to 1000 nM incubated for 24 hrs by luciferase reporter gene assay.
The target is the same in test [15]. Nature of the test: Binding affinity to H5 region (290 to 297 residues) of zebrafish VDR LBD assessed as destabilization of structural elements by measuring deprotection at 10 fold excess compound concentration in presence of SRC1 NR2 coactivator peptide measured at 1 mins by HDX-MS analysis relative to 1,25D3.

For `C=C1/C(=C\C=C2/CCC[C@]3(C)[C@@H]([C@H](C)CCCC(C)(C)O)CC[C@@H]23)C[C@@H](O)C[C@@H]1O`, the result in test [1] and in test [3] was Active. Moreover, in test [2], the result was inactive. Moreover, the Activity in test [4] is 30 to 40%.
As for `C=C1/C(=C\C=C2/CCC[C@]3(C)[C@@H]([C@H](C)/C=C/[C@@H](O)C4(/C=C/C(=O)OCC)CC4)CC[C@@H]23)C[C@@H](O)C[C@@H]1O`, the outcome in test [2] and in [11] was inactive. In addition, the Activity in [5] is less than 80%; in test [12] it was less than 60%; in test [15] it was more than 30%. Moreover, the result in [6], in test [7], in test [8], in test [9] and in test [10] was Active. Further, in [13], the inhibition entry is “Dose-dependent effect”. In addition, the inhibition result in test [14] is “Active”.
